# Experiments:
# Assay type in all cases: functional
# Candida albicans [1] = assay: Antifungal activity against Candida albicans ATCC 90028 at 0.125 ug/ml after 48 hrs relative to control
# In short: (§1)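 Planktonic broth microdilution per M27-A3 in MOPS-buffered RPMI 1640 (pH 7.0), final inoculum 1.8×10^3 cells/mL, compounds 0.0313–16 µg/mL from 1600 µg/mL stocks in ethanol or DMSO. Incubated at 35°C without agitation; OD405 read at 18 and 48 h. % inhibition was derived from test, sterility (no inoculum) and solvent growth-control wells. Amphotericin B at 0.5 µg/mL served as the 100% control.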
# Candida albicans [2] = assay: Antifungal activity against Candida albicans ATCC 90028 at 8 ug/ml after 48 hrs relative to control; in short: as §1
# Candida albicans [3] = assay: Antifungal activity against Candida albicans ATCC 90028 at 16 ug/ml after 18 hrs relative to control; in short: as §1
# Candida albicans [4] = assay: Antifungal activity against Candida albicans ATCC 90028 at 0.25 ug/ml after 48 hrs relative to control
# In short: (§2)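 Fluconazole (water stock, diluted in RPMI 1640) tested by CLSI M27-A3 broth microdilution against C. albicans ATCC 90028. Inoculum 1.8×10^3 cells/mL in RPMI 1640 buffered with MOPS, pH 7.0. Incubation at 35°C without agitation, read at 18 and 48 h. Growth by OD405 and visually; inhibition % calculated against solvent growth-control wells after subtracting sterility-control wells.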
# Candida albicans [5] = assay: Antifungal activity against Candida albicans ATCC 90028 at 8 ug/ml after 18 hrs relative to control; in short: as §1
# Candida albicans [6] = assay: Antifungal activity against Candida albicans ATCC 90028 at 4 ug/ml after 48 hrs relative to control; in short: as §1
# Candida albicans [7] = assay: Antifungal activity against Candida albicans ATCC 90028 at 0.125 ug/ml after 18 hrs relative to control; in short: as §1
# Candida albicans [8] = assay: Antifungal activity against Candida albicans ATCC 90028 at 1 ug/ml after 18 hrs relative to control; in short: as §1
# Candida albicans [9] = assay: Antifungal activity against Candida albicans ATCC 90028 at 0.0625 ug/ml after 48 hrs relative to control; in short: as §1
# Candida albicans [10] = assay: Antifungal activity against Candida albicans ATCC 90028 at 2 ug/ml after 18 hrs relative to control; in short: as §1
# Candida albicans [11] = assay: Antifungal activity against Candida albicans ATCC 90028 at 0.0625 ug/ml after 18 hrs relative to control
# Candida albicans [12] = assay: Antifungal activity against Candida albicans ATCC 90028 at 0.0313 ug/ml after 48 hrs relative to control
# Candida albicans [13] = assay: Antifungal activity against Candida albicans ATCC 90028 at 16 ug/ml after 48 hrs relative to control; in short: as §1
# Candida albicans [14] = assay: Antifungal activity against Candida albicans ATCC 90028 at 0.25 ug/ml after 18 hrs relative to control; in short: as §2
# Candida albicans [15] = assay: Fungicidal activity against Candida albicans ATCC 90028 at 16 ug/ml after 48 hrs by M27-A3 microdilution method
# In short: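 After 48 h at 35°C in M27-A3 microdilution plates (compound at 16 µg/mL), 50 µL aliquots from treated and solvent-control wells were diluted 10^4 in PBS and plated on drug-free Sabouraud dextrose agar, then incubated 48 h at 35°C. Reduction R = lg CFU/mL control − lg CFU/mL treated; R ≥ 3 defined as fungicidal.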
# Candida albicans [16] = assay: Antifungal activity against Candida albicans ATCC 90028 at 0.5 ug/ml after 18 hrs relative to control; in short: as §1
# Candida albicans [17] = assay: Antifungal activity against Candida albicans ATCC 90028 at 0.5 ug/ml after 48 hrs relative to control; in short: as §1
# Candida albicans [18] = assay: Antifungal activity against Candida albicans ATCC 90028 at 1 ug/ml after 48 hrs relative to control; in short: as §1
# Candida albicans [19] = assay: Antifungal activity against Candida albicans ATCC 90028 at 4 ug/ml after 18 hrs relative to control; in short: as §1
# Candida albicans [20] = assay: Antifungal activity against Candida albicans ATCC 90028 at 0.0313 ug/ml after 18 hrs relative to control
# Candida albicans [21] = assay: Antifungal activity against Candida albicans ATCC 90028 at 2 ug/ml after 48 hrs relative to control; in short: as §1
Structure (SMILES),Activity (Candida albicans [1]) [%],Activity (Candida albicans [2]) [%],Activity (Candida albicans [3]) [%],Activity (Candida albicans [4]) [%],Activity (Candida albicans [5]) [%],Activity (Candida albicans [6]) [%],Activity (Candida albicans [7]) [%],Activity (Candida albicans [8]) [%],Activity (Candida albicans [9]) [%],Activity (Candida albicans [10]) [%],Activity (Candida albicans [11]) [%],Activity (Candida albicans [12]) [%],Activity (Candida albicans [13]) [%],Activity (Candida albicans [14]) [%],Activity (Candida albicans [15]) [log10CFU/ml],Activity (Candida albicans [16]) [%],Activity (Candida albicans [17]) [%],Activity (Candida albicans [18]) [%],Activity (Candida albicans [19]) [%],Activity (Candida albicans [20]) [%],other results
Clc1ccc(-c2nnn(CCCN3CCOCC3)n2)cc1,98.92,98.81,100,99.24,96.3,98.97,99.95,98.79,99.28,98.31,100,99.12,99.35,99.91,0.34,92.34,99.32,99.36,98.1,97.92,Activity (Candida albicans [21]): 99.61%
CCOC(=O)CCn1nnnc1-c1ccc(C)cc1,98.94,98.86,98.97,98.72,98.51,99.01,99.61,98.46,99.11,89.93,99.59,99.34,98.82,95.87,-0.54,98.88,99.08,99.04,99.94,99.74,Activity (Candida albicans [21]): 97.05%
Cc1ccc(-c2nnn(CCCCl)n2)cc1,98.92,99.08,98.46,98.79,99.06,98.84,98.66,99.6,99.12,98.39,99.06,98.94,98.26,99.45,0.65,97.59,98.95,98.65,99.63,98.95,Activity (Candida albicans [21]): 98.87%
ClCCCn1nnc(-c2ccccc2)n1,99.19,99.63,99.36,99.16,99.54,99.29,99.65,62.02,99.76,99.25,99.99,99.38,99.22,98.55,-0.23,99.1,99.16,97.6,99.53,99.51,Activity (Candida albicans [21]): 99.57%
CCOC(=O)CCn1nnc(-c2ccc(C)cc2)n1,98.72,99.14,99.98,98.95,99.61,98.95,99.76,45.15,98.79,98.19,99.51,98.81,99.37,98.38,-0.23,99.07,99.16,96.34,98.99,99.31,Activity (Candida albicans [21]): 98.95%
CCOC(=O)CCn1nnc(-c2ccc(Cl)cc2)n1,98.85,98.86,100,98.87,97.97,99.07,99.92,84.36,98.8,99.74,99.88,99.14,98.78,99.95,0.29,98.32,99,98.78,99.85,99.32,Activity (Candida albicans [21]): 99.12%
CCOC(=O)CCn1nnnc1-c1ccccc1,99.01,99.02,99.13,98.01,99.4,98.91,99.99,95.93,99.26,90.79,99.37,99.23,98.96,95.76,0.16,98.87,98.96,98.87,98.44,99.69,Activity (Candida albicans [21]): 97.06%
ClCCCn1nnc(-c2ccc(Cl)cc2)n1,98.9,98.75,100,99.04,98.47,98.93,99.94,91.33,98.83,99.22,99.94,99,98.74,99.99,0.26,96.41,98.74,99.1,99.02,96.23,Activity (Candida albicans [21]): 99.24%
ClCCCn1nnc(-c2ccccc2Cl)n1,99.13,99.05,94.16,98.96,98.9,98.5,99.62,98.99,99.03,95,98.61,99.17,98.34,99.95,0.51,98.9,98.89,98.69,99.32,99.97,Activity (Candida albicans [21]): 98.6%
ClCCCn1nnnc1-c1ccccc1,99.16,98.81,98.95,98.19,98.57,98.9,98.12,96.69,99.12,95.82,99.45,99.02,99.05,94.68,-0.18,97.53,98.82,98.8,98.66,99.65,Activity (Candida albicans [21]): 97.23%
CCOC(=O)CCn1nnnc1-c1ccccc1Cl,99.24,99.17,99.55,99.02,99.99,99.25,99.93,87.68,99.19,92.75,99.98,99.2,99.28,99.78,-0.01,97.11,99.06,99.17,99.9,99.33,Activity (Candida albicans [21]): 99.07%

# Source: ChEMBL document CHEMBL4145471, “New 1,5 and 2,5-disubstituted tetrazoles-dependent activity towards surface barrier of Candida albicans” (Eur J Med Chem, 2018)
